Screens from PubChem BioAssay.
Dynein cargo inh: inhibitors of GR-EGFP nuclear translocation, primary screen, dynein cargo transport inhibitor project, imaging, high-content, 3617.4 mouse cells | test concentration mostly 20 µM; stimulated with dexamethasone, 1 µM; hits give low values | z-score, hits read low | 220,000 tested, 0.47% active;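 active = plate z-score of nuclear minus cytoplasmic receptor signal below a set negative limit, without overly bright fluorescence or cell loss, cut at about -3.5 in these data, passing the limit was not always enough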;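 note: z-score of nuclear minus cytoplasmic ring GR-EGFP intensity difference per well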
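medium = tetracycline-free induction medium containing charcoal-stripped FBS | probe or stimulus = dexamethasone, 1.0 µM final | timing = 48 h induction, then 1 h compound, then 30 min agonist, 37 °C | detection = automated 10x imaging of fixed Hoechst-stained cells | read-out basis = nuclear versus cytoplasmic GR-EGFP signal, averaged per well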
MT stabilize HCS: microtubule stabilizers in HeLa cells, primary screen, imaging, high-content imaging | % tubulin-high responders, % at 10 µM | 200,000 tested, 0.83% active | AID 2205, 2009 | HeLa tubulin immunostaining HCS, 24 h; share of cells brighter than vehicle mean+2SD;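 active = plate Z-score above 3 for both tubulin-high and condensed-nucleus cell shares, with cell loss under 80%, at 10 µM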;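 note: anti alpha tubulin signal scored within the nucleus-defined area of each cell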
Autophagy mod: autophagy modulators in MEF cells, primary screen, imaging, high-content, MEF GFP-LC3. MEF GFP-LC3 puncta imaging; test concentration mostly 10 µM. AID 463193, 2010. 190,000 tested, 0.98% active. calls only at 10 µM (by protocol);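 active = percentage of spot-positive cells more than 3 SD above its plate mean, without a fluorescence outlier flag or 80% toxicity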
CHOP inh: inhibitors of CHOP promoter induction, primary screen, cell-based, unfolded protein response, luciferase reporter | 220,000 tested, 3.8% active | inhibition, % at 10 µM | CHO-K1 CHOP-promoter luciferase, tunicamycin-induced, 15-18 h | AID 2732, 2010;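 active = compounds that reduced the stress-induced luciferase reporter signal by more than about 70% of percent inhibition, limit read from the data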
bCat nuc transl: modulators of beta-catenin nuclear translocation, primary screen, imaging, HeLa cells, immunofluorescence, high-content. nuclear translocation activity, % at 5 µM. 190,000 tested, 0.3% active. AID 1665, 2009;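 active = nuclear translocation activity above 50% at 5 µM, with a well cell count of 50 or more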;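 note: per-cell ratio of nuclear to cytoplasmic median beta-catenin stain intensity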
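Test system: human HeLa cells, endogenous beta-catenin. Times: 24 h compound exposure, 37°C. Measured by: beta-catenin immunofluorescence imaging with DAPI.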
L major viab: Leishmania major promastigote growth inhibition, primary screen; Leishmania major promastigotes, resazurin fluorescence viability; inhibition, % at 10 µM; 200,000 tested, 9% active; in the data active = inhibition above about 50%;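 note: promastigotes grown with compound for 44 hours at 28 °C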
Numbers stand for hits; - = inactive; . = no result shown; + = active, no number. Hits are enriched below; roughly 12% of the tested compounds scored in any of these assays.

SMILES | Dynein cargo inh | MT stabilize HCS | Autophagy mod | CHOP inh | bCat nuc transl | L major viab
CCN1CCN(C(c2ccccn2)c2c(NC(=O)c3ccccc3)sc(C)c2C)CC1 (stereo unspecified) | - | - | - | - | - | -
Cc1nn(CC(=O)Nc2cc(S(=O)(=O)N(C)C)ccc2Cl)c(C)c1[N+](=O)[O-] | - | - | - | - | . | 71.6
O=c1cc(-c2ccccc2Cl)oc2c([N+](=O)[O-])c(O)cc(O)c12 | - | - | - | 76.3 | - | -
CC(=O)N1CCN(S(=O)(=O)c2ccc(C)cc2)C1c1ccc(N(C)C)cc1 (stereo unspecified) | - | - | - | - | - | -
CCOC(=O)c1c(C)[nH]c(C(=O)OCC(=O)N2CCc3ccccc32)c1C | - | - | + | - | - | -
COc1ccc(-c2[nH]ncc2-c2nc(C)cs2)c(O)c1 | - | - | - | - | - | -
CCCCN(CC)S(=O)(=O)c1ccc(C(=O)N(CCCN(C)C)c2nc3cc(C)cc(C)c3s2)cc1 | - | - | + | 86.9 | - | 100.1
N/C(CN1CCCCC1)=N\S(=O)(=O)c1cc(Cl)cc(Cl)c1 | - | . | . | - | - | .
O=C(Cc1nn[nH]n1)c1ccccc1O | - | - | - | - | - | -
O=C(c1ccc2c(c1)N(Cc1cccc(Cl)c1)C(=O)c1ccccc1S2(=O)=O)N1CCN(c2ccccn2)CC1 | - | - | - | - | - | 97.5
Cc1cccc(NC(=O)c2ccccc2NC(=O)C2CCCCC2)c1C | - | - | - | 78 | - | -
COC(=O)C(Sc1nc(C)cc(C)c1C#N)c1ccccc1 (stereo unspecified) | - | - | - | - | - | 98
Cc1nc2ccccn2c1C(=O)N/N=C/c1ccc([N+](=O)[O-])o1 | - | - | - | - | - | 100
Cc1cc(NC(=O)COC(=O)C(Cc2ccccc2)NC(=O)c2ccco2)no1 (stereo unspecified) | - | - | + | - | - | -
COc1cc(Cl)c(S(=O)(=O)NCc2ccccn2)cc1Cl | - | - | - | - | - | -
COc1ccc(Cc2nnc(NS(=O)(=O)c3ccc(Cl)cc3)s2)cc1OC | - | - | - | - | - | -
CCCCCC(=O)NNC(=O)c1ccc(-c2ccccc2)cc1 | - | - | - | - | - | -
CCCCc1nc2sc3c(=O)n(N)cnc3c2c2c1CCCC2 | - | - | - | - | - | -
CC(=O)c1nnn(-c2ccc([N+](=O)[O-])cc2)c1C | - | - | - | - | - | -
Cc1cc(Cl)ccc1OC(C)C(=O)Nc1ccccc1N1CCOCC1 (stereo unspecified) | - | - | + | 74 | - | -
Oc1[nH]c(=S)sc1C=C1N=c2ccccc2=N1 | - | . | . | - | - | .
O=C(CC(SCCO)c1ccc2c(c1)OCO2)c1ccco1 (stereo unspecified) | - | - | - | - | . | 56
COC(=O)c1cn(C(=O)/C=C/c2ccc(OC)c(OC)c2)c2ccccc12 | - | - | - | - | - | -
O=C(NNS(=O)(=O)c1cccc(Cl)c1)c1cc(-c2ccc(F)cc2)nc2ccccc12 | - | - | - | - | - | -
COc1ccc(C)cc1NC(=O)CNc1ccccc1CN(C)C1CCCCC1 | - | - | - | - | - | -
SMILES | Dynein cargo inh | MT stabilize HCS | Autophagy mod | CHOP inh | bCat nuc transl | L major viab
COc1cccc(C2=CC(c3cc(OC)ccc3OC)n3nnnc3N2)c1 (stereo unspecified) | - | 26.5 | - | . | - | 92.0
CC(=O)N1CCc2cc(S(=O)(=O)N3CCOCC3)ccc21 | - | - | - | - | . | -
CCN1CCN(C(CNC(=O)c2ccc3c(c2)OCO3)c2cccnc2)CC1 (stereo unspecified) | - | - | . | - | - | -
CN1CCN(C(=S)Nc2cccc(C(F)(F)F)c2)CC1 | - | - | - | - | - | 83
COc1ccccc1Oc1ccc(S(=O)(=O)N2CCN(C)CC2)cc1 | - | - | - | - | - | -
COc1ccc(-c2cnnc(N/N=C/c3ccc(-c4ccc([N+](=O)[O-])cc4)o3)n2)cc1 | - | 40 | - | - | 81 | -
O=C(Nc1ncccn1)c1cc(-c2cccc(Br)c2)nc2ccccc12 | - | - | - | - | - | 83
COc1ccc(Cn2c(C)c(C)c(C#N)c2NC(=O)Nc2cccc(Cl)c2)cc1 | - | - | - | 80.8 | - | -
CC(CCc1ccccc1)NC(=O)c1ccc(C(=O)NC(C)CCc2ccccc2)cc1 (stereo unspecified) | - | - | - | 82 | . | -
Cc1cc(=O)n2[nH]c(=O)c(N=Nc3ccccc3)c2[nH]1 | - | - | - | - | . | -
C=CCNc1nc(Cl)nc(Nc2ccc(OC)cc2)n1 | - | - | - | - | . | -
Nc1ccccc1Nc1cc(-c2cccc(Cl)c2)nn1-c1ccccc1 | - | - | - | 86 | - | -
CN(CCN1CCOCC1)Cc1nc(-c2ccccc2)no1 | - | - | - | - | - | 90
COc1ccccc1NS(=O)(=O)c1cc(NC(=O)CNC(=O)c2ccccc2)ccc1C | - | - | - | - | - | 63.9
COc1cc(NC(=O)CSCC(=O)Nc2cc(OC)cc(OC)c2)cc(OC)c1 | - | . | . | - | - | .
Cc1cc(C(=O)N/N=C/c2c(C)nn(-c3ccccc3)c2C)n[nH]1 | - | . | . | - | - | .
NC(=O)CC(NC(=O)Cc1cccc2ccccc12)c1ccc(NC2CCCCCCC2)c([N+](=O)[O-])c1 (stereo unspecified) | - | . | . | 75 | - | .
Cc1nc2ccccc2nc1OCC(=O)Nc1ccc2ccccc2c1 | - | - | - | - | . | 59
Cc1ccc(C)c(N2C(=O)c3ccc(C(=O)OCC(=O)c4c(N)n(C)c(=O)n(C)c4=O)cc3C2=O)c1 | - | - | - | - | - | 51
CCC(C)(C)c1ccc(OCCCC[n+]2ccc(C)cc2)c(C(C)(C)CC)c1 | -3.6 | - | - | 76 | - | 100
Cc1cc(C)nc(/N=C(\N)Nc2ccc(-c3ccccc3)cc2)n1 | - | - | - | - | - | 97.5
COc1ccc(C(=O)C2CCCN(C3Cc4ccccc4C3)C2)c(OC)c1 (stereo unspecified) | - | - | - | - | - | 94.5
COC(=O)c1cc(=O)n(Cc2ccc3c(c2)OCO3)c(=Nc2ccccc2)s1 | -3.5 | - | - | - | - | 82
Nc1ccc(S(=O)(=O)NNC(=O)C(=O)NNc2ccccc2)cc1 | - | - | - | - | - | 86.9
c1ccc2nc(C3=NCCN3)ccc2c1 | . | . | . | - | . | .
Cc1ccccc1-c1nc(CS(=O)(=O)CC(=O)Nc2cc(F)ccc2F)c(C)o1 | - | - | - | 77.9 | - | -
